For 97 compounds, cytotoxicity results are on record in ChEMBL document CHEMBL4513216, “Probing the Open Global Health Chemical Diversity Library for Multistage-Active Starting Points for Next-Generation Antimalarials” (ACS Infect Dis, 2020).

The data set can be described thus: Toxicity liver stage against HepG2, at 10uM. It is filed as cell-based. Set-up: test concentration 10 uM, cell line HepG2-A16-CD81EGFP. The following applies: human, HepG2-A16-CD81EGFP cells; read-out: INHIBITION
Summed up:
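Uninfected HepG2-A16-CD81EGFP cells, 3 × 10^3 per well, 1536-well, plated on prespotted compound at 10 μM final, parasite-free screening media added to match infected plates; puromycin 10 μM positive, DMSO 0.5% negative; run in parallel with 48 h PbLuc assay at 37 °C, 5% CO2; viability by CellTiter-Glo luminescence, normalized to controls.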
Consider `Cc1ccc(C2CN(Cc3cnc(-c4ccccn4)s3)CCO2)o1` (configuration not stated), for which the cytotoxicity at 10 µM is 2.91%.
In the case of `Cc1ccc(C2(CN3CCN(Cc4cnc(C)n4C)CC3)CC2)cc1` it was -3.99%.
In the case of `CC(C)N1CCO[C@@H]2CN(C(=O)NCc3ccccc3)CC[C@@H]2C1` it was -102%; in that of `Cc1cc(CN2CCC(C3CCN(CCc4ccccc4)C3)CC2)[nH]n1` (configuration not stated), 7.19%; in that of `Cc1cc(C2CCC2)nc(N2CCC3(CCCN(C)C3=O)C2)n1` (configuration not stated), -6.62%.
In the case of `CCOCCCC(=O)NCc1cn2cc(Br)ccc2n1`, the cytotoxicity at 10 µM is 2.73%.
With `Cc1cccnc1C(Nc1nccc(C2CCCC2)n1)C1CC1` (configuration not stated), the cytotoxicity at 10 µM is -121%.
On to `CNC(=O)CCc1cc(C2CCCCN2C(C)C)nc(C)n1` (configuration not stated), for which the cytotoxicity at 10 µM was -1.66%.
In the case of `CC(CO)N1CCN(C(=O)OC(C)(C)C)CC1` (configuration not stated), the cytotoxicity at 10 µM was -7.85%.
In the case of `Cc1cc(NC(C)C(=O)N2CCN(c3ncccn3)CC2)ccc1F` (configuration not stated) it was 7.77%; in that of `CN(CCCc1cc(-c2ccc(F)cc2)n(C)n1)CC(N)=O`, -8.71%.
In the case of `CN1CCC(c2n[nH]cc2-c2ccnc(N)c2)C1` (configuration not stated) it was 3.79%.
Then `O=C(Cc1n[nH]c(-c2cncc(Br)c2)n1)NCc1cccnc1`, with 2.74%; and `Cc1cc(C(=O)N2CCN(CC(O)Cn3cccn3)CC2)c(C)o1` (configuration not stated), with -4.76%.
On to `NC(=O)CN1CC2(CCC1=O)CCN(Cc1cc(F)cc(F)c1)CC2`, for which the cytotoxicity at 10 µM came out at 7.1%.
In the case of `O=C(C1CCS(=O)(=O)C1)N1CCN(c2cnccn2)CC1` (configuration not stated) it was -6.66%; in that of `Cc1cnc(N2CCC3(CCCN(c4ncc(F)cn4)C3)C2)nc1` (configuration not stated), -124%.
In the case of `CC(C)N1CCCCC1c1nc(N(C)C)ncc1I` (configuration not stated) it was -3%; in that of `COc1ccc(CCC(C)Nc2cccc(SC)c2)cc1` (configuration not stated), -1.11%.
Then `Cc1cccc(C(=O)N2C[C@@H]3COC[C@@H](CC(=O)N4CCCC4)[C@@H]3C2)n1`, with -120%; and `O=C(c1ccncc1)N1CCc2ncnc(C3CC3)c2CC1`, with -75.6%; and `CNC(=O)C1CCC2(CCN(c3nncs3)CC2)CO1` (configuration not stated), with 6.01%.
In the case of `Cc1cccc(CN2C[C@@H]3CN(Cc4ccoc4)CCO[C@@H]3C2)n1`, the cytotoxicity at 10 µM turned out to be 6.53%.
Then `COCCn1ccnc1CN1CCc2[nH]cnc2C1c1ccccn1` (configuration not stated), with -3.3%; and `C[C@]1(O)CN(CC(=O)N2CCCC2)CC[C@@H]1Oc1cccc(F)c1`, with -19.1%; and `CC(=O)NCC1CCC2(CCN(c3ncc(C(C)=O)c(C)n3)CC2)O1` (configuration not stated), with -0.611%.
Then `CCc1nccn1CC1CCCN1S(=O)(=O)Cc1ccccc1` (configuration not stated), with -13.4%; and `CN1CCC(NN2CCN(C)CC2)CC1`, with -2.76%.
`O=C(NCc1cncc2c1CCN(CC1CCOC1)C2)c1ccco1` (configuration not stated): the cytotoxicity at 10 µM is -9.55%.
`COC(=O)CCCC(=O)N(C)CC1Cc2ccccc2CN1C` (configuration not stated): the cytotoxicity at 10 µM was -12.4%.
Turning to `Nc1nc(CCCNC(=O)c2ccc(C3CCCNC3)cc2)cs1` (configuration not stated), the cytotoxicity at 10 µM came to 2.77%.
Then `CCn1ncc(-c2cc(C(F)F)n3nc(CCC(=O)O)nc3n2)c1C`, with -9.44%; and `O=C(Nc1ccc(-c2ccn[nH]2)cc1)C1CCCN(Cc2ccoc2)C1` (configuration not stated), with -0.16%.
In the case of `c1cnc(N2CCO[C@H]3CN(CC4CCOCC4)C[C@H]32)nc1` it was -95.9%; in that of `Cc1cnn(CCNCC(O)c2cccc(Br)c2)c1` (configuration not stated), 1.66%; in that of `Cc1cc(C)n(-c2cc(N3CCN(C(=O)C(C)(C)C)CC3)nc(C)n2)n1`, 37.1%.
Then `Cc1nc(C(=O)NCc2ccccn2)cc(C2CCCN2)n1` (configuration not stated), with 6.83%; and `COc1ccc(Br)cc1CC(=O)Nc1cc(C)n[nH]1`, with -0.405%.
As to `N#Cc1cccc(OC2CCN(C(=O)c3cncc(O)c3)CC2)c1`, the cytotoxicity at 10 µM worked out at 7.28%.
Then `Cc1cccc(CNC(=O)NCC2CCN(Cc3ncc[nH]3)C2)c1` (configuration not stated), with 1.86%.
`Cc1ccn2cc(C(=O)N3CCCC(Cn4cc(CO)nn4)C3)nc2c1` (configuration not stated): the cytotoxicity at 10 µM is 2.41%.
Then `CCN1CCC(CC(=O)N(C)C(C)c2cncs2)CC1` (configuration not stated), with 6.05%; and `CN(C)CCCNC(=O)C(c1cccc(F)c1)N(C)C` (configuration not stated), with -4.58%.
In the case of `CN1CCCC(c2cccc(-c3cccc(Cl)c3)n2)C1` (configuration not stated) it was -9.58%; in that of `CCOC(=O)CNC(=O)NCc1cc(C)n(-c2ccccc2OC)c1C`, 13.3%; in that of `O=c1cc(N2CCCC2)cnn1CC(F)F`, 6.93%.
Then `COc1ccc(CN2CCc3c(CNC(=O)CC#N)nn(C)c3C2)cc1`, with 9.67%.
Regarding `CC1=NOC(C(=O)N2CCC(O)(c3ccc4nc(C)ccc4c3)CC2)C1` (configuration not stated), the cytotoxicity at 10 µM was determined as 2.12%.
Then `CCc1ccccc1-c1cc(OC)nc(N)n1`, with -3.3%; and `N#Cc1ccccc1CN(CC(N)=O)C1CCCC1`, with 10.4%.
In the case of `O=C(CCc1cn[nH]c1)N1CCC(C2CCN(c3ncccn3)CC2)C1` (configuration not stated), the cytotoxicity at 10 µM is 10.2%.
In the case of `Cc1ccc(CS(=O)(=O)CC(=O)NCCCOC(C)C)cc1` it was -2.9%; in that of `Cc1ccc(C(=O)NS(=O)(=O)c2ccccc2Cl)c(=O)[nH]1`, -8.81%.
In the case of `c1csc(CN2CCO[C@H]3[C@H](OCC4CCCC4)CC[C@@H]32)n1` it was 6.09%; in that of `CCc1nc(CN2CCCN(C(=O)c3cnc[nH]3)CC2)cs1`, -9.39%.
Then `CCN1CCN(c2ccc(C(=O)NC(C)CCOC)cc2)CC1` (configuration not stated), with 8.7%; and `O=C1CN(Cc2nnc(-c3ccc(Br)cc3)o2)CCN1`, with 2.55%.
In the case of `CC(C)(C)CC(=O)NCC(=O)NCC(O)c1ccc2ccccc2c1` (configuration not stated), the cytotoxicity at 10 µM came to 9.73%.
In the case of `COc1ccc2c(c1)CC(NC(=O)NCc1cccs1)CO2` (configuration not stated) it was 7.52%; in that of `O=C(CCn1cccn1)NCC(c1cccs1)N1CCOCC1` (configuration not stated), -2.49%; in that of `CCN(C)C(=O)CCN(C)Cc1cnc(C)s1`, 4.04%.
As to `O=C(C1CCOC1)N1CC[C@@H](O)[C@@H]1Cc1ccccc1` (some centres not stated), the cytotoxicity at 10 µM was found to be 9.34%.
Regarding `CN(C)CC1CCN(Cc2nccn2CC(F)(F)F)CC1`, the cytotoxicity at 10 µM was 4.99%.
On to `O=C1Cc2cc(NC(=O)N3CCCN(Cc4cccs4)CC3)ccc2N1`, for which the cytotoxicity at 10 µM is 0.929%.
Consider `COc1cccc(NC(=O)NCC(Cc2cnn(C)c2)C(N)=O)c1` (configuration not stated), for which the cytotoxicity at 10 µM is -6.52%.
Then `N#Cc1cccnc1N1CCCC(CO)(CCOc2ccccc2)C1` (configuration not stated), with 3.04%.
In the case of `Cc1cc(C(F)(F)F)nn1CC(C)C(=O)Nc1cccnc1` (configuration not stated) it was 11.5%; in that of `Cc1noc(CN2C[C@@H]3CC[C@H]2CN(C2Cc4ccccc4C2)C3)n1`, 3.3%.
For the compound `Cc1cc(C)n(C2CN(CC(O)Cn3cccn3)C2)n1` (configuration not stated), the cytotoxicity at 10 µM is -5.09%.
For `CCn1cnnc1CNC(=O)N1CCOCC1`, the cytotoxicity at 10 µM was 3.66%.
With `CCCn1ccnc1CNC(=O)C1COc2cc(OC)ccc2C1` (configuration not stated), the cytotoxicity at 10 µM turned out to be 1.61%.
Consider `CSCC[C@H](N)C(=O)N1CC(Oc2ccccc2C)C1`, for which the cytotoxicity at 10 µM was determined as 0.897%.
For `CNc1cc(N2CCCC2CNCc2cccnc2)ncn1` (configuration not stated), the cytotoxicity at 10 µM was -11.5%.
For `CC(CC(=O)N1CCCN(Cc2nccn2C)CC1)n1cccc1` (configuration not stated), the cytotoxicity at 10 µM was -12.5%.
Then `N#Cc1cccnc1Nc1ccc(N2CCC(C(N)=O)CC2)cc1`, with -40.1%; and `COCc1ncc(CN2CC[C@@H](NC(=O)c3cccnc3)[C@H](O)C2)cn1`, with -7.28%.
Then `CC(C)c1nc(C2CCCN2Cc2nnc(C3CCC3)o2)no1` (configuration not stated), with -15.6%; and `CCN1CCCC1CN(Cc1ccon1)CC1CCN(CCOC)CC1` (configuration not stated), with -0.525%.
With `COc1cccc(CCC2CCCN(C(=O)C3=NN(C)C(=O)CC3)C2)c1` (configuration not stated), the cytotoxicity at 10 µM is -2.06%.
Then `Cc1noc(C)c1CN1Cc2ccnn2CC(C(=O)NCC2CC2)C1` (configuration not stated), with -69.2%; and `CCCc1cc(C(=O)N2C[C@H]3CCC[C@@]3(CO)C2)[nH]n1`, with 10.4%; and `CC(C)NC(=O)NCCCc1cc(N)n(-c2ccccc2)n1`, with -6.78%.
Then `Cc1ncsc1C(=O)N1CCC(c2ccc3c(NC(C)C)n[nH]c3n2)C1` (configuration not stated), with 4.42%.
Then `COc1nsc2nc(C3CCCN3c3ncccn3)ccc12` (configuration not stated), with 10.5%; and `CCN(C)C[C@@H]1CN(S(=O)(=O)c2ccc(C#N)cc2)C[C@@H]1CO`, with 13.5%; and `Cc1ccc([C@@H]2CN(C(=O)CCc3ccco3)C[C@H]2N(C)C)cc1`, with 3.13%.
For `COCc1ccccc1NC(=O)NC(C)c1ccc(C)o1` (configuration not stated), the cytotoxicity at 10 µM was found to be 0.205%.
In the case of `CN(C)CCN1C2(CCN(Cc3nccs3)C2)c2ccccc2S1(=O)=O` (configuration not stated) it was -71.8%.
Then `CCC(CC)C(=O)N1CCc2nc(N3CCCC3)nc(C)c2CC1`, with 1.79%; and `COCCNCc1cc2c(C)cc(C)cc2n2c(=O)n(C)nc12`, with -10.3%.
Regarding `Cc1ccc(CN2CCc3onc(COc4cccnc4)c3C2)s1`, the cytotoxicity at 10 µM was 5.98%.
Then `O=C(O)CC(CC(=O)NCCc1ccsc1)c1cccs1` (configuration not stated), with -10.9%; and `Cc1nn(C)c(C)c1-c1nccnc1CC1CCNCC1`, with -2.38%; and `c1ccc2c(Cc3nnc([C@H]4CCN(C5CCCCC5)C4)o3)c[nH]c2c1`, with -0.00726%.
Then `CCN1CCOCC12CCN(c1cnccn1)CC2`, with -111%; and `COCC(=O)NCc1cc(=O)n2c(n1)CN(Cc1nccs1)CCC2`, with -107%.
In the case of `O=C(OCCNc1ncccn1)c1ccc(Br)s1` it was -2.64%.
